We go through two compounds from ChEMBL document CHEMBL4196006, “Aryl thiosemicarbazones for the treatment of trypanosomatidic infections” (Eur J Med Chem, 2018).

Data set [1] concerns the target T1, Pteridine reductase, putative (Trypanosoma brucei) (UniProt Q581W1).
T1 sequence (whole entry): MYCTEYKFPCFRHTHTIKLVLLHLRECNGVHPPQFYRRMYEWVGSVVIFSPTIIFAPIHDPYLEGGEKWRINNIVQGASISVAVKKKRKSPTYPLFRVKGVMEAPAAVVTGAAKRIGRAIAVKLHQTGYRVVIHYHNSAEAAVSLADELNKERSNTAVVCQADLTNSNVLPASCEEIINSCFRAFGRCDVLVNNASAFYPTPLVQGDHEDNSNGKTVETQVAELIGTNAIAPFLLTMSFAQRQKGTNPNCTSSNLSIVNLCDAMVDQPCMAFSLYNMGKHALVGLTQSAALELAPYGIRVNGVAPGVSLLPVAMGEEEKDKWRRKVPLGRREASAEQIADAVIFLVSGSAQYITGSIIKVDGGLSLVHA
As to the kind of experiment: Inhibition of Trypanosoma brucei PTR1 at 50 uM using H2B as substrate in presence of NADPH by photometric analysis relative to control.

For data set [2], the system named is Trypanosoma brucei. As to the kind of experiment: Potentiation of methotrexate-induced antitrypanosomal activity against Trypanosoma brucei Lister 427 bloodstream form at 10 uM after 72 hrs by resazurin dye-based assay. The data set is classed as functional.
The target of the next data set is CYP2C19 (Homo sapiens, UniProt P33261). As to the kind of experiment: Inhibition of human microsomal CYP2C19 expressed in baculovirus infected BTI-TN-5B1-4 cells at 10 uM incubated for 30 mins by luciferase assay relative to control. The data set is classed as ADME. An outline of the steps:
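CYP1A2, 2C9, 2C19, 2D6 and 3A4 in microsomes from baculovirus-infected insect cells, each with a P450-Glo luminogenic substrate. Inhibition read as loss of light; single-point at 10 μM, triplicate.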

Data set [3] has as its system Trypanosoma brucei. As to the kind of experiment: Potentiation of methotrexate-induced antitrypanosomal activity against Trypanosoma brucei Lister 427 bloodstream form assessed as dose reduction index for methotrexate at EC50 after 72 hrs by resazurin dye-based assay. It counts as functional.
Data set [4] relates to Trypanosoma brucei. As to the kind of experiment: Antitrypanosomal activity against Trypanosoma brucei Lister 427 bloodstream form at 6:1 methotrexate to test compound ratio after 72 hrs by resazurin dye-based assay. It counts as functional, organism-based. The note with it: Lister 427, 72 h.
Data set [5] is described as follows: Cytotoxicity against human WI38 cells assessed as growth inhibition at 10 uM after 48 hrs by CellTiter-Glo assay relative to control; values are per cent of control. The note with it: WI38 cells.
Data set [6] can be described thus: Selectivity ratio of EC50 for Trypanosoma cruzi amastigote form to EC50 for Trypanosoma brucei Lister 427 bloodstream form. The data set is classed as functional.
A short description of data set [7]: Cytotoxicity against human 786-O cells assessed as inhibition of mitochondrial viability at 10 uM after 6 hrs by CMXRos staining based assay relative to control. The note with it: read-out: INH. It counts as cell-based, 786-0. An outline of the steps: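 Mitochondrial toxicity monitored by MitoTracker Red CMXRos uptake and high-content imaging; compound at 10 μM, triplicate.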

Data set [8] can be described thus: Cytotoxicity against human THP1 cells assessed as decrease in viable cells after 72 hrs by MTT assay. It counts as cell-based, THP-1. The note with it: THP1 cells. The essentials: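 THP-1-derived macrophages exposed to compounds for 72 h, tested at 100 μM or in dose-response; viability read by MTT colorimetric assay.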
The nature of data set [9]: Cytotoxicity against human U2OS cells assessed as decrease in viable cells after 72 hrs by cell number count in anti-T. cruzi high content imaging assay. The note with it: U2OS cells.
In data set [10] the test system is Trypanosoma brucei. As to the kind of experiment: Antitrypanosomal activity against Trypanosoma brucei Lister 427 bloodstream form at 30:1 methotrexate to test compound ratio after 72 hrs by resazurin dye-based assay. The note with it: Lister 427, 72 h. The data set is classed as functional, organism-based.
Data set [11] in a line: Selectivity index, ratio of CC50 for human THP1 cells to EC50 for Leishmania infantum amastigote form. The note with it: read-out: Ratio CC50/EC50. It counts as toxicity. The essentials: (§1)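 Selectivity index = CC50 in the human host or cytotoxicity cell line divided by parasite EC50.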
The test system of another data set is Leishmania infantum. As to the kind of experiment: Antileishmanial activity against Leishmania infantum amastigote form after 72 hrs by steady-Glo reagent based assay. It counts as functional, organism-based. The essentials:
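Intramacrophage L. infantum amastigotes in THP-1-derived macrophages, tested at 50 μM or in dose-response. Plates held 72 h at 37 °C, 5% CO2. Medium was replaced by PBS, macrophages lysed, and parasites read by Steady-Glo luminescence. High-content imaging gave host cell number, infection ratio (infected/total cells) and parasites per infected cell. Values are means of at least two independent experiments.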

Data set [12] can be described thus: Selectivity index, ratio of CC50 for human U2OS cells to EC50 for Trypanosoma cruzi amastigote form. It counts as toxicity. The note with it: read-out: Ratio CC50/EC50. The essentials:
as §1

Chain of CYP2C19 (P33261 whole entry): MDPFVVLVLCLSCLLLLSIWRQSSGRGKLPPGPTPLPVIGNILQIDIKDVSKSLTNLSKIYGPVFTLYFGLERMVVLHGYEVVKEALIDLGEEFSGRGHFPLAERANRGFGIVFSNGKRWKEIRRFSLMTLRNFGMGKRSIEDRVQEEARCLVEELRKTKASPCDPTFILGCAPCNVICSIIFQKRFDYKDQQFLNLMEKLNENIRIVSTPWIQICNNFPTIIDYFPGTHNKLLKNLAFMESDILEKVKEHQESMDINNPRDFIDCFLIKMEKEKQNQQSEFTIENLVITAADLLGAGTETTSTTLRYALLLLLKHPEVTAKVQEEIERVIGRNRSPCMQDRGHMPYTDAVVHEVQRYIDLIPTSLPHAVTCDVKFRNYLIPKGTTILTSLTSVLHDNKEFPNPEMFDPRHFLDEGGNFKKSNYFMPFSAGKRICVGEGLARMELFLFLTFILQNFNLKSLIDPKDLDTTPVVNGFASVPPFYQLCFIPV

In the case of `COc1ccc(-c2cccc(/C=N/NC(N)=S)c2)cc1OC`, in data set [1], the inhibition stood at 3.09%. The PF in the data set on Trypanosoma brucei [2] is 0.81. The same compound gave an inhibition at 0.5 h, 10 µM against CYP2C19 of 22.2%. In the data set on Trypanosoma brucei [3], the Activity came to 6.36. Besides, the EC50 with Trypanosoma brucei [4] stood at 0.59 µM. The cell growth (% of control) at 48 h, 10 µM in data set [5] worked out at 106%. In [6], the Ratio EC50 was 4. In addition, the cytotoxicity at 6 h, 10 µM in data set [7] is -13.1%.

For `NC(=S)N/N=C/c1ccc(OCc2ccc(Cl)c(Cl)c2)cc1`, the CC50 at 72 h in data set [8] was determined as 82 µM; in data set [9] it was 72 µM. Besides, the inhibition in [1] is 0.36%. Also, the PF in the data set on Trypanosoma brucei [2] stood at 0.8. The inhibition at 0.5 h, 10 µM against CYP2C19 amounted to 10.4%. Moreover, the values for the EC50 in the data set on Trypanosoma brucei [10] and with Leishmania infantum were 0.11 µM and 6.14 µM, respectively. The values for the selectivity ratio in [11] and in data set [12] were 13 and 55, respectively. In addition, in the data set with Trypanosoma brucei [3], the Activity was 6.56. Moreover, the cell growth (% of control) at 48 h, 10 µM in [5] was 89.4%. Also, in [7], the cytotoxicity at 6 h, 10 µM was 23.4%.
